For test [1], the system named is Mycobacterium tuberculosis. Description: Induction of resistance development in Mycobacterium tuberculosis mc2 6230 harbouring pMV261 plasmid overexpressing inhA assessed as fold increase in MIC measured after 7 days by 7H9 broth based dilution method. In kind it is functional. As to conditions: time 7 day.
Test [2] has as its system Mycobacterium tuberculosis. As to the kind of experiment: Antimycobacterial activity against Mycobacterium tuberculosis mc2 6230 harbouring pMV261 plasmid overexpressing inhA assessed as inhibition of bacterial growth measured after 7 days by 7H9 broth based dilution method. In kind it is functional. As to conditions: mc2 6230, 168 h, time 7 day.
In test [3] the test system is Mycobacterium tuberculosis. Description: Induction of resistance development in Mycobacterium tuberculosis mc2 6230 harbouring pMV261 plasmid overexpressing inhA assessed as fold increase in MIC measured after 7 days by 7H10 agar based dilution method. The format is functional. Conditions: time 7 day.
In test [4] the test system is Mycobacterium tuberculosis. As to the kind of experiment: Antimycobacterial activity against Mycobacterium tuberculosis mc2 6230 harbouring pMV261 plasmid overexpressing inhA assessed as inhibition of bacterial growth measured after 7 days by 7H10 agar based dilution method. In kind it is functional. As to conditions: mc2 6230, 168 h, time 7 day.
For test [5], the system named is Mycobacterium tuberculosis. As to the kind of experiment: Inhibition of mycolic acid biosynthesis in Mycobacterium tuberculosis mc2 6230 harbouring pMV261 plasmid overexpressing inhA assessed as decrease in methoxy-mycolic acid at 1.25 ug/ml incubated for 15 mins followed by 14C-labeled acetate addition measured after 7 hrs by TLC analysis. In kind it is functional, organism-based. Conditions: dose 1.25 µg/ml, time 435.0 min. In short, it runs like this:
(§1)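 mc²6230 carrying pMV261-inhA, treated for 15 hrs at 37 °C with agitation in 7H9/OADC/tyloxapol/pantothenate. Then labelled with 1 μCi/mL [¹⁴C]acetate for 7 hrs. Mycolic acid methyl esters extracted, 50,000 cpm resolved by TLC (hexane/ethyl acetate 19/1, 2 runs) and exposed overnight.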

Test [6] deals with Mycobacterium tuberculosis. As to the kind of experiment: Induction of resistance development in Mycobacterium tuberculosis harbouring katG 186 del mutant assessed as resistance frequency at 20 times of MIC by visual analysis. The format is functional.
In test [7] the test system is Mycobacterium tuberculosis. Description: Inhibition of mycolic acid biosynthesis in Mycobacterium tuberculosis mc2 6230 harbouring pMV261 plasmid overexpressing inhA assessed as decrease in keto-mycolic acid at 1.25 ug/ml incubated for 15 mins followed by 14C-labeled acetate addition measured after 7 hrs by TLC analysis. The format is functional, organism-based. Conditions: dose 1.25 µg/ml, time 435.0 min. The procedure, abridged: as §1

Test [8] relates to Mycobacterium tuberculosis. Description: Induction of resistance development in Mycobacterium tuberculosis harbouring katG F594C mutant assessed as resistance frequency at 5 times of MIC by visual analysis. In kind it is functional.
Test [9] concerns Mycobacterium tuberculosis. As to the kind of experiment: Inhibition of mycolic acid biosynthesis in Mycobacterium tuberculosis mc2 6230 harbouring pMV261 plasmid overexpressing inhA assessed as decrease in alpha-mycolic acid at 1.25 ug/ml incubated for 15 mins followed by 14C-labeled acetate addition measured after 7 hrs by TLC analysis. In kind it is functional, organism-based. As to conditions: dose 1.25 µg/ml, time 435.0 min. The procedure, abridged:
as §1

For test [10], the system named is Mycobacterium tuberculosis. As to the kind of experiment: Induction of resistance development in Mycobacterium tuberculosis harbouring katG amino acid change at stop codon mutant assessed as resistance frequency at 5 times of MIC by visual analysis. In kind it is functional.
Test [11] concerns Mycobacterium tuberculosis. Description: Induction of resistance development in Mycobacterium tuberculosis harbouring katG G495D mutant assessed as resistance frequency at 20 times of MIC by visual analysis. The format is functional.
The subject of test [12] is Mycobacterium tuberculosis. As to the kind of experiment: Induction of resistance development in Mycobacterium tuberculosis harbouring katG W161R mutant assessed as resistance frequency at 5 times of MIC by visual analysis. The format is functional.

Converted amounts (≈) assume the structure as drawn. The source made the active and inactive calls. The calls are words filed in the database; no cut-off is given here. Some results are limits rather than exact numbers.

As a reminder, the MIC is the lowest concentration that inhibits growth of the organism.

On to `NNC(=O)c1ccncc1` [ISONIAZID], for which the “fold change (FC)” value in test [1] and in [3] was 20 each time. Also, the minimum inhibitory concentration (MIC) in test [2] and in test [4] was 1 µg/mL (≈ 7.29 µM) in each case.
Take `O=C(N/N=C/c1ccc(OCc2cn(CCNc3ccnc4cc(Cl)ccc34)nn2)cc1)c1ccncc1`: the “fold change (FC)” value in [1] and in test [3] was 25 each time. Further, the minimal inhibitory concentration (MIC) in test [2] stood at 12.5 µg/mL (≈ 23.7 µM); in test [4], 6.25 µg/mL (≈ 11.9 µM).
With `COc1cc(/C=N/NC(=O)c2ccncc2)ccc1OCc1cn(-c2ccnc3cc(Cl)ccc23)nn1`, the “fold change (FC)” value in test [1] and in test [3] was 25 each time. Besides, the MIC in test [2] was 50 µg/mL (≈ 97.3 µM); in [4], 12.5 µg/mL (≈ 24.3 µM).
Consider `O=C(N/N=C/c1ccccc1-n1cc(CN2CCN(c3ccnc4cc(Cl)ccc34)CC2)nn1)c1ccncc1`, for which the inhibition entry in test [5], in test [7] and in test [9] was “inactive” in each case. For the same compound, the Activity in [6] is on record as 7.1 10^-7No_unit; in test [8], 1.8 10^-6No_unit. Moreover, the “fold change (FC)” value in test [1] and in test [3] was 25 in each case. In addition, the MIC in test [2] and in [4] was 6.25 µg/mL (≈ 11.3 µM) throughout.
On to `O=C(N/N=C/c1ccc(OCc2cn(CCCNc3ccnc4cc(Cl)ccc34)nn2)cc1)c1ccncc1`, for which the Activity was 1.52 10^-6No_unit in test [10] and 5 10^-7No_unit in test [11]. For the same compound, the “fold change (FC)” value in test [1] and in [3] was 25 in each case. For the same compound, the MIC was 12.5 µg/mL (≈ 23.1 µM) in test [2] and 6.25 µg/mL (≈ 11.6 µM) in test [4].
Regarding `COc1cc(/C=N/NC(=O)c2ccncc2)ccc1OCc1cn(CCNc2ccnc3cc(Cl)ccc23)nn1`, the “fold change (FC)” value in test [1] and in test [3] was 25 throughout. Further, the MIC in [2] turned out to be 25 µg/mL (≈ 44.9 µM); in test [4] it was 12.5 µg/mL (≈ 22.4 µM).
Turning to `O=C(N/N=C/c1ccc(OCc2cn(-c3ccnc4cc(Cl)ccc34)nn2)cc1)c1ccncc1`, the “fold change (FC)” value in test [1] and in [3] was 25 in each case. In addition, the values for the MIC in [2] and in test [4] were above 200 µg/mL and 6.25 µg/mL (≈ 12.9 µM), respectively.
For the compound `COc1cc(/C=N/NC(=O)c2ccncc2)ccc1OCc1cn(CCCNc2ccnc3cc(Cl)ccc23)nn1`, the “fold change (FC)” value in [1] and in test [3] was 25 in each case. Also, the MIC in [2] was found to be 25 µg/mL (≈ 43.8 µM); in [4] it was 6.25 µg/mL (≈ 10.9 µM). Besides, the Activity in [12] is on record as 1.16 10^-6No_unit.

The record behind these values is ChEMBL document CHEMBL5346861, “Designing quinoline-isoniazid hybrids as potent anti-tubercular agents inhibiting mycolic acid biosynthesis” (Eur J Med Chem, 2022).
